# Assay: Toxicity liver stage against HepG2, at 10uM
# Type: cell-based
# Set-up: test concentration 10 uM, cell line HepG2-A16-CD81EGFP
# Settings: human, HepG2-A16-CD81EGFP cells; read-out: INHIBITION
# How it was run: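 Uninfected HepG2-A16-CD81EGFP cells, 3 × 10^3 per well, 1536-well, plated on prespotted compound at 10 μM final, parasite-free screening media added to match infected plates; puromycin 10 μM positive, DMSO 0.5% negative; run in parallel with 48 h PbLuc assay at 37 °C, 5% CO2; viability by CellTiter-Glo luminescence, normalized to controls.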
row,SMILES,cytotoxicity at 10 µM
1,COCCOc1ccnc(-c2noc([C@@H]3CCCN3C)n2)c1,-7.18%
2,CC(C)(C)CN1CCC[C@H]1c1nc(-c2cncnc2N)no1,-3.66%
3,COC(=O)[C@@H]1Cc2c[nH]c3cccc(c23)[C@H](CC(C)C)N1,9.57%
4,CN1CCC(N[C@@H]2CO[C@H](CNC(=O)C3CCCC3)[C@H]2O)CC1,-4.63%
5,CC[C@H]1CN2CC[C@H]1C[C@@H]2CNC(=O)c1ccco1,3.46%
6,CCOC(=O)[C@H]1[C@@H](O)C(=O)N(C)C12CCN(C(=O)OC)CC2,-0.817%
7,CCOC(=O)CNC(=O)N1CCC(OC)c2ccccc2N(C)C(=O)C1 (centres undefined),3.36%
8,COc1ccc2c3c1CN(S(C)(=O)=O)CC3=CC(C)(C)CO2,7.77%
9,CC(C)OCC(=O)Nc1ccc(Oc2ccc3c(c2)OCO3)nc1,-13.1%
10,CCN(CC)c1nc2ccsc2c(=O)n1CCC(=O)NCc1cccs1,-5.27%
11,COc1ccc(Cl)cc1NC(=O)CN1CCc2nc(NC(C)=O)sc2C1,-4.2%
12,CCOCC1c2c(ncn2C(C)C)CCN1C(=O)CC (centres undefined),4.17%
13,Cc1cnc(N2CCC[C@@H]3CN(S(C)(=O)=O)C[C@@H]32)nc1,9.34%
14,CN1CCN([C@@H]2CN(C(=O)c3ccnnc3)[C@@H]3CCCO[C@H]23)CC1,7.16%
15,CCS(=O)(=O)N1CCC2(CC1)CC(OCC1CC1)CO2 (centres undefined),7.92%
16,COCC1CN(C(=O)N2CCCC2)Cc2cnn(CC3CCCC3)c21 (centres undefined),9.23%
17,Nc1nc2c(s1)C(c1c(F)cccc1Cl)CC(=O)N2 (centres undefined),4.21%
18,CCC1=NC(SCC(=O)c2ccc(Cl)cc2)c2cc(CC)sc2N1 (centres undefined),8.16%
19,Cc1nn(C)c2cn(CC(=O)N3CCN(c4ccccn4)CC3)nc12,3.57%
20,Cc1ccn(-c2ccnc(N3CCSCC3)n2)n1,9.87%
21,O=C(c1c(F)cccc1F)N1CCC[C@@H]1Cn1c(=O)oc2ccccc21,4.42%
22,CCn1cc(CN2CCC(c3ncc(Cl)cc3S(C)(=O)=O)CC2)c(C)n1,5.68%

row,SMILES,cytotoxicity at 10 µM
1,COCC(=O)NCCc1nc2cc(-c3ccc(OC)cc3)ncn2n1,10.5%
2,COc1c(CNCCc2c[nH]c3ccccc23)c(C)nn1C,15%
3,CN1CCN(c2ccccc2CNC(=O)Cc2cccc(F)c2)CC1,-6.29%
4,N#CCCN(Cc1cccnc1)C(=O)c1cc(Cl)c[nH]1,-18.4%
5,CCc1ccc(S(=O)(=O)Nc2cnccc2C)s1,-3.63%
6,CN1CCN(C)C(CNC(=O)N(C)Cc2ccc(Cl)c(F)c2)C1 (centres undefined),6.32%
7,COc1cccc(CC(C)NC(=O)NC(C)C)c1 (centres undefined),4.72%
8,COc1cccc(CC(C)NC(=O)NCCNC(C)=O)c1 (centres undefined),7.89%
9,Cc1ccc(C(=O)N2CCN(c3ncnc4nc(N)ccc34)CC2)cc1,8.88%
10,O=C(c1ccoc1)N1CCC(O)(C(F)(F)F)CC1,3.88%
11,CCCn1nc(C(=O)NCc2nnc3n2CCC3)ccc1=O,-3.18%
12,CCc1nc(CN2CC(C(=O)OC)O[C@H](C)C2)cs1 (some centres undefined),-10.9%
13,O=C(O)c1ccn(-c2ccccc2NS(=O)(=O)c2cccc(F)c2)n1,-18.6%
14,O=C1CN(c2ccc(CNC(=O)c3ccc[nH]3)cc2F)CCN1,1.28%
15,CC(CNC(=O)NCCCc1cc(N)n(-c2ccccc2)n1)N(C)C (centres undefined),11.9%
16,CC(C)CCn1ccc(NC(=O)N2CCCC2C(C)(C)O)n1 (centres undefined),5.07%
17,COc1ccc(CNCCc2cc(F)cc3c2OCOC3)c(OC)c1,-3.41%
18,Cc1csc(N2CCN(Cc3nccn3C)CC2C)n1 (centres undefined),-0.274%
19,Cc1n[nH]c(C)c1CNC(=O)N1CCCC(Cc2nccn2C)C1 (centres undefined),-19.2%
20,CN(C)c1cc(C(=O)NCC2(c3cccc(F)c3)CCOCC2)ccn1,8.8%
21,Cn1ccc2c(C(=O)N3CCC4(CCOC4)C3)cccc21 (centres undefined),-152%
22,Cc1cc(C)n(-c2ccc(C(=O)NCC(c3cccs3)N(C)C)cc2)n1 (centres undefined),4.58%

row,SMILES,cytotoxicity at 10 µM
1,O=C1CCCN1CC1CCCCN1C(=O)Nc1cccnc1 (centres undefined),-0.123%
2,CCc1nnc2n1CCN(CC(O)CN1CCC(C)CC1)C2 (centres undefined),-7.37%
3,Cc1ccccc1C1(CNC(=O)c2ccc(S(C)(=O)=O)cc2)CC1,-7.16%
4,CNC(=O)c1ccc2c(c1O)OC(C)(C)C2,-6.08%
5,CCOc1ccc(C#N)cc1NC(=O)N1CCOC(C(N)=O)C1 (centres undefined),12.9%
6,COC1CCCN(C(=O)c2sc(CC(C)C)nc2C)C1 (centres undefined),10.9%
7,Cc1ccc2ncnc(N3CCOCC3c3c(C)nn(C)c3C)c2c1 (centres undefined),12.2%
8,CCN(Cc1nc(C(C)C)no1)Cc1cccs1,-8.57%
9,CC1Cc2ccccc2N1Cc1occc1C(=O)OCC(N)=O (centres undefined),-9.18%
10,CC(C)c1ccc(-c2nnn(CCNS(C)(=O)=O)n2)cc1,-3.51%
11,CC(=O)c1c(F)cccc1N1CCC(CS(N)(=O)=O)CC1,-7.79%
12,Cc1nc(C)n(CC2CN(CC(=O)Nc3nccs3)CCO2)n1 (centres undefined),-13.8%
13,CNC(=O)[C@@H]1C[C@@H]2CCN(Cc3ccoc3)C[C@H]2O1,-108%
14,O=C(c1cscn1)N1CC[C@H]2C[C@H](c3nnc(C4CC4)o3)O[C@@H]2C1,-111%
15,CCN1Cc2c(C(=O)NC(C)C(C)C)ncn2-c2ccccc2S1(=O)=O (centres undefined),-66.3%
16,O=C(c1ccco1)N1CC[C@@H]2[C@H]1CCC(=O)N2c1ccccc1,-110%
17,Cc1nc(NCC2CC2)nc2c1COCC21CCN(C(=O)NC(C)C)C1 (centres undefined),-83.2%
18,CC(C)NC(=O)C1CN(C(=O)c2ccccc2)CC12CCOCC2 (centres undefined),-82.6%
19,Cc1cc2cc(NC(=O)Cn3ncc(N4CCCC4)cc3=O)ccc2o1,-0.273%
20,CCCn1cnnc1CNC(=O)C1COc2cc(OC)ccc2C1 (centres undefined),3.21%
21,CCN(CC)Cc1cc(C(=O)N2CCCC(CC)(C(=O)O)C2)c(C)o1 (centres undefined),7.25%
22,CCc1nnc(CN(CC)C(=O)C(C)n2ccnc2C(C)C)o1 (centres undefined),6.23%

row,SMILES,cytotoxicity at 10 µM
1,O=C(O)c1cc(-n2cc3c(n2)CCC3)cc(S(=O)(=O)NC2CCCC2)c1,-2.05%
2,COCCn1cncc1CN1CCCC(C)(c2ccccc2)C1 (centres undefined),0.363%
3,CCn1nc(C(=O)N2CCNCC2C(=O)Nc2ccc(C)nc2)cc1C (centres undefined),10.2%
4,Clc1ccccc1OC1CCN(CC2CCOC2)CC1 (centres undefined),-9.85%
5,O=C(NCCN1CCOC1=O)c1cc(-c2ccccc2)on1,12.3%
6,CN(C)c1ncnc2c1CCN(C(=O)CN1CCCCC1)C2,-0.747%
7,CCCc1cc(N2CCC(NCCc3ccc(O)cc3)CC2)nc(C)n1,-6%
8,O=S1(=O)COCCN1Cc1ccc(F)c(F)c1,3.42%
9,NC(=O)c1cc2c(nc1-c1ccoc1)CCC2,0.562%
10,Cc1n[nH]c(C)c1Sc1ccccc1NC(=O)N1CCOCC1,4.63%
11,CCC(C)Sc1ncc(-c2c(C#N)c(N)nc3c2COCC3)cn1 (centres undefined),15.1%
12,NCCc1n[nH]c(=O)n1-c1cccc2ccccc12,3.96%
13,Cc1ccsc1-c1nc(CN(C)Cc2noc(C(C)C)n2)c(C)o1,-5.85%
14,Cc1nccn1CCCC(=O)N1CCC2(CCC(=O)N(C(C)C)C2)CC1,-10.8%
15,COc1ccnc(N2CCC3(CCCN(CC4CC4)C3=O)C2)n1 (centres undefined),1.13%
16,CCn1nc(CNC(=O)C2CC(=O)N(C3CCCC3)C2)c2ccccc21 (centres undefined),-25.8%
17,O=S(=O)(NCC1CCOc2ccccc2C1)N1CCOCC1 (centres undefined),-9.75%
18,COCC1CCCN(C(=O)c2cc(Cn3ccc4ccccc43)[nH]n2)C1 (centres undefined),-11.5%
19,Cc1nc(CN2CCCC(Cn3cncn3)C2)nc2ccccc12 (centres undefined),-16.2%
20,COC(=O)c1cc(C(=O)N2CCN(C)CC2)n(-c2ccccc2)n1,-13.2%
21,CC(NC(=O)CSCC(=O)Nc1ccccc1)c1ccccc1 (centres undefined),-6.17%
22,Cc1nc2ccnn2c(C)c1CCC(=O)N1CCN(C2CC2)CC1,-7.2%

row,SMILES,cytotoxicity at 10 µM
1,Cc1cccc(OCCNC(=O)CN2CCCC2Cn2cccn2)c1 (centres undefined),-9.46%
2,Cc1cc(C)c(CNC(=O)NCc2ccc3c(c2)CCC3)c(=O)[nH]1,10.4%
3,CCNc1cc2c(nn1)CCN(C(=O)CC1CCCCC1)C2,-10.3%
4,Cc1nc(CN2CCN(C(=O)c3ccn(C)c(=O)c3)CC2)cs1,1.73%
5,CCC1CN(C(=O)NCCOc2ccc3c(c2)OCO3)CCO1 (centres undefined),-4.25%
6,Cc1cn2c(n1)CCC(NC(=O)c1nc(C)ncc1Cl)C2 (centres undefined),-3.13%
7,OCC1CCCN1c1cc(N2CCc3ccccc3C2)ncn1 (centres undefined),2.53%
8,Cn1cc(CN2CC[C@H]3O[C@H](C(=O)Nc4cnccn4)CC[C@H]32)cn1,-135%
9,O=C1C[C@H]2[C@@H](CCN2C(=O)c2ccccc2)N1CCN1CCOCC1,-3.33%
10,O=C(C1CCOCC1)N1CCc2ncc(CN3CCCC3)n2CC1,-76.1%
11,COCCN1CCCn2cnc(CNC(=O)N(C)C)c2C1,4.47%
12,CO[C@H]1CCN(Cc2cccc(C)n2)[C@@H]2CN(Cc3cccnc3)C[C@H]12,-11.3%
13,COCCN1C[C@@H]2[C@@H](OC)CCN(Cc3ccsc3)[C@@H]2C1,2.78%
14,CN1CC(=O)N(c2cnn(C)c2)CC12CCN(CC1CC1)C2 (centres undefined),7.6%
15,c1cnc2c(c1)cc([C@H]1CCCO1)n2CCN1CCOCC1,-11.3%
16,CC(C)NC(=O)CC1COC2(CCN(Cc3cccs3)CC2)C1 (centres undefined),4.57%
17,CCOCc1nnc2n1CCN(Cc1c(C)noc1C)CC2,-95.3%
18,CC(C)C(=O)N1CCCC2(C1)CN(c1nncs1)CCO2 (centres undefined),-104%
19,O=C(NC[C@]12COC[C@H]1CN(CC1CCOCC1)C2)c1ccccc1,-5.15%
20,O=C(CCc1ccccc1)N1C[C@@H]2CN(Cc3ccoc3)CCO[C@@H]2C1,-77.8%
21,CSc1ncccc1C(=O)N1C[C@@H]2CC[C@H]1CN(C(=O)N(C)C)C2,1.71%

# From ChEMBL document CHEMBL4513216, “Probing the Open Global Health Chemical Diversity Library for Multistage-Active Starting Points for Next-Generation Antimalarials” (ACS Infect Dis, 2020)
